Experimental data reported in ChEMBL document CHEMBL4823313 (Bioorg Med Chem, 2021).

Legend:
[1] = system: SARS-CoV-2; assay: (§1) Antiviral activity against SARS-CoV-2 nCoV-2019BetaCoV/Wuhan/WIV04/ infected in African green monkey Vero E6 cells assessed as inhibition of viral replication at 5 uM when host cells were pretreated for 1 hr followed by viral infection then followed by removal of infected supernatant and subsequent culture addition with fresh compounds and measured after 24 hrs by qRT-PCR method relative to control; format: functional; settings: Severe acute respiratory syndrome coronavirus 2, nCoV-2019BetaCoV/Wuhan/WIV04/, Vero C1008, time 25 hrs
[2] = system: SARS-CoV-2; assay: as §1, with “replication” for “replication at 5 uM”, “method” for “method relative to control”; format: functional, organism-based; settings: Severe acute respiratory syndrome coronavirus 2, nCoV-2019BetaCoV/Wuhan/WIV04/, Vero C1008
[3] = system: Vero C1008; assay: Cytotoxicity against African green monkey Vero E6 cells by CCK8 assay; format: cell-based; settings: chlorocebus sabaeus
Summary of the method: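 Vero E6 cell viability was read by CCK-8 colorimetric assay.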

[4] = system: SARS-CoV-2; assay: as §1, with “10” for “5”; format: functional; settings: Severe acute respiratory syndrome coronavirus 2, nCoV-2019BetaCoV/Wuhan/WIV04/, Vero C1008, time 25 hrs
[5] = Stability of compound in stimulated gastric fluid incubated for 24 hrs by HPLC analysis; format: ADME; settings: simulated gi fluid
Summary of the method: (§2)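 Compound solution was diluted into artificial gastric or intestinal juice and incubated at 37 °C. Samples were taken at 0, 1, 2, 3, 4, 6 and 24 h and quenched with ice-cold acetonitrile. After centrifugation, supernatants were analysed by HPLC.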

[6] = Stability of compound in stimulated intestinal fluid assessed as parent compound remaining measured after 4 hrs by HPLC analysis; format: ADME; settings: simulated intestinal fluid, read-out: Stabilty; summary of the method: as §2
[7] = Half life in CD-1 mouse at 50 mg/kg, po by LC-MS/MS analysis; format: ADME, organism-based; settings: in vivo
Summary of the method: (§3)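 Mice were fasted 12 h. Dosing was 50 mg/Kg orally or 25 mg/Kg intravenously, in DMSO-ethanol-PEG300-saline (5/5/40/50, v/v/v/v). Blood was drawn from the femoral vein into heparinized tubes at several post-dose times, and analytes were measured by LC-MS/MS.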

[8] = AUClast in CD-1 mouse at 50 mg/kg, po by LC-MS/MS analysis; format: ADME, organism-based; parameters: route oral, time 0 - last, dose 50 mg/kg; settings: in vivo; summary of the method: as §3
[9] = AUClast in CD-1 mouse at 25 mg/kg, iv by LC-MS/MS analysis; format: ADME, organism-based; parameters: route intravenous, time 0 - last, dose 25 mg/kg; settings: in vivo; summary of the method: as §3
[10] = Half life in CD-1 mouse at 25 mg/kg, iv by LC-MS/MS analysis; format: ADME, organism-based; settings: in vivo; for half-life: CD-1, mouse; summary of the method: as §3
[11] = Tmax in CD-1 mouse at 50 mg/kg, po by LC-MS/MS analysis; format: ADME, organism-based; settings: in vivo; summary of the method: as §3
[12] = Observed volume of distribution at steady state in CD-1 mouse at 25 mg/kg, iv by LC-MS/MS analysis; format: ADME, organism-based; settings: in vivo; for Vd: CD-1, mouse, read-out: Vdss; summary of the method: as §3
[13] = Observed MRT infinity in CD-1 mouse at 25 mg/kg, iv by LC-MS/MS analysis; format: ADME, organism-based; settings: in vivo; for MRT inf: CD-1, mouse; summary of the method: as §3
[14] = Cmax in CD-1 mouse at 50 mg/kg, po by LC-MS/MS analysis; format: ADME, organism-based; parameters: route oral, dose 50 mg/kg; settings: in vivo; summary of the method: as §3
[15] = Oral bioavailability in CD-1 mouse at 50 mg/kg by LC-MS/MS analysis; format: ADME, organism-based; settings: in vivo; summary of the method: as §3
[16] = Observed MRT infinity in CD-1 mouse at 50 mg/kg, po by LC-MS/MS analysis; format: ADME, organism-based; settings: in vivo; summary of the method: as §3
[17] = Acute toxicity in ICR mouse assessed as effect on body weight at 100 to 1000 mg/kg, po via gavage and measured after 7 days; format: organism-based; settings: in vivo, 168 h, dose 100-1000 mg/kg, time 7 day
Summary of the method: (§4)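 Male ICR mice (28–36 g), 3 per group, were fasted 16 h. Each got one oral gavage dose of 50, 100, 200, 500 or 1000 mg/kg in 5% DMSO, 5% Solution Hs15 and 90% saline. Clinical signs, body weight and food consumption were followed for 7 days, and animals were sacrificed on day 8.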

[18] = Acute toxicity in po dosed ICR mouse assessed as maximum tolerated dose measured after 7 days; format: organism-based; settings: in vivo, time 7 day; summary of the method: as §4
[19] = Acute toxicity in ICR mouse assessed as effect on organ weight at 100 to 1000 mg/kg, po via gavage and measured after 7 days; format: organism-based; settings: in vivo, 168 h, dose 100-1000 mg/kg, time 7 day

Compound: Nc1ncnn2c([C@@H]3O[C@H](CO)[C@@H](O)[C@H]3F)ccc12
- inhibition at 5 µM [1]: < 10%

Compound: CCC(CC)COC(=O)[C@H](C)N[P@](=O)(OC[C@H]1O[C@@](C#N)(c2ccc3c(N)ncnn23)[C@H](O)[C@@H]1O)Oc1ccccc1
- inhibition at 5 µM [1]: 65%
- EC50 [2]: 2000 nM

Compound: Nc1ncnn2c([C@@H]3O[C@H](CO)[C@@H](O)[C@H]3O)ccc12
- Activity [3]: Toxic

Compound: N#C[C@@]1(c2cc(F)c3c(N)ncnn23)O[C@H](CO)[C@@H](O)[C@H]1O
- inhibition at 10 µM [4]: 97%
- inhibition at 5 µM [1]: 80%
- EC50 [2]: 3300 nM

Compound: CC(=O)[C@@]1(c2ccc3c(N)ncnn23)O[C@H](CO)[C@@H](O)[C@H]1O
- inhibition at 5 µM [1]: < 10%

Compound: CCCCCOC(=O)Nc1ncnn2c([C@]3(C#N)O[C@H](CO)[C@@H](O)[C@H]3O)ccc12
- inhibition at 10 µM [4]: 65%

Compound: CC(C)C(=O)O[C@H]1[C@@H](OC(=O)C(C)C)[C@](C#N)(c2ccc3c(N)ncnn23)O[C@@H]1CO
- inhibition at 5 µM [1]: 99%

Compound: Nc1ncnn2c([C@]3(CO)O[C@H](CO)[C@@H](O)[C@H]3O)ccc12
- inhibition at 5 µM [1]: < 10%

Compound: N#C[C@@]1(c2cc(I)c3c(N)ncnn23)O[C@H](CO)[C@@H](O)[C@H]1O
- inhibition at 5 µM [1]: < 10%

Compound: CC(C)[C@H](N)C(=O)OC[C@H]1O[C@@](C#N)(c2ccc3c(N)ncnn23)[C@H](O)[C@@H]1O
- Stabilty [5]: Stable
- remaining at 4 h [6]: 9%

Compound: OC[C@H]1O[C@@H](c2ccc3c(NO)ncnn23)[C@H](O)[C@@H]1O
- inhibition at 5 µM [1]: < 10%

Compound: CC(C)C(=O)OC[C@H]1O[C@@](C#N)(c2ccc3c(N)ncnn23)[C@H](O)[C@@H]1OC(=O)C(C)C
- inhibition at 5 µM [1]: 99%

Compound: N#Cc1cc([C@]2(C#N)O[C@H](CO)[C@@H](O)[C@H]2O)n2ncnc(N)c12
- inhibition at 5 µM [1]: < 10%

Compound: CO[C@@H]1[C@H](O)[C@@H](CO)O[C@@]1(C#N)c1ccc2c(N)ncnn12
- inhibition at 5 µM [1]: < 10%

Compound: Br.CC(C)C(=O)OC[C@H]1O[C@@](C#N)(c2ccc3c(N)ncnn23)[C@H](OC(=O)C(C)C)[C@@H]1OC(=O)C(C)C
- half-life [7]: 2.71 h
- AUC(0-t) [8]: 7110 ng·h/mL
- AUC(0-t) [9]: 3600 ng·h/mL
- half-life [10]: 2.48 h

Compound: C=C(C)[C@@]1(c2ccc3c(N)ncnn23)O[C@H](CO)[C@@H](O)[C@H]1O
- inhibition at 5 µM [1]: < 10%

Compound: NC(=O)[C@@]1(c2ccc3c(N)ncnn23)O[C@H](CO)[C@@H](O)[C@H]1O
- inhibition at 5 µM [1]: < 10%

Compound: CC(C)[C@H](N)C(=O)O[C@H]1[C@@H](O)[C@](C#N)(c2ccc3c(N)ncnn23)O[C@@H]1CO.Cl.Cl
- half-life [7]: 1.72 h
- Tmax [11]: 0.83 h
- Vdss ([12]; mouse, 25 mg/kg): 3.86 L/kg
- MRT ([13]; mouse, 25 mg/kg): 0.78 h
- inhibition at 5 µM [1]: 99%
- EC50 [2]: 110 nM
- AUC(0-t) [8]: 2980 ng·h/mL
- Stabilty [5]: Stable
- Cmax [14]: 1510 ng/mL
- F [15]: 27.5%
- AUC(0-t) [9]: 5420 ng·h/mL
- t1/2 ([10]; mouse, 25 mg/kg): 0.61 h
- remaining at 4 h [6]: 34%
- MRT inf [16]: 2.76 h

Compound: CC(C)C(=O)O[C@H]1[C@@H](O)[C@](C#N)(c2ccc3c(N)ncnn23)O[C@@H]1CO
- half-life [7]: 1.11 h
- Tmax [11]: 0.33 h
- Vd [12]: 2.59 L/kg
- MRT inf [13]: 1.07 h
- inhibition at 5 µM [1]: 99%
- EC50 [2]: 250 nM
- AUC(0-t) [8]: 14600 ng·h/mL
- Stabilty [5]: Stable
- Cmax [14]: 7880 ng/mL
- F [15]: 71.6%
- AUC(0-t) [9]: 10200 ng·h/mL
- half-life [10]: 0.83 h
- remaining at 4 h [6]: 100%
- MRT inf [16]: 1.82 h

Compound: N#C[C@@]1(c2ccc3c(O)ncnn23)O[C@H](CO)[C@@H](O)[C@H]1O
- inhibition at 5 µM [1]: < 10%

Compound: Nc1ncnn2c([C@@H]3O[C@H](CO)[C@@H](O)C3(F)F)ccc12
- inhibition at 5 µM [1]: < 10%

Compound: CCC(CC)COC(=O)[C@H](C)N[P@](=O)(OC[C@H]1O[C@@](C#N)(c2cc(F)c3c(N)ncnn23)[C@H](O)[C@@H]1O)Oc1ccccc1
- inhibition at 10 µM [4]: 82%

Compound: N#C[C@@]1(c2cc(Cl)c3c(N)ncnn23)O[C@H](CO)[C@@H](O)[C@H]1O
- inhibition at 5 µM [1]: < 10%

Compound: N#C/C=C/[C@@]1(c2ccc3c(N)ncnn23)O[C@H](CO)[C@@H](O)[C@H]1O
- inhibition at 5 µM [1]: < 10%

Compound: N#C[C@@]1(c2ccc3c(N)ncnn23)O[C@H](CO)[C@@H](O)[C@H]1O [GS-441524]
- inhibition at 5 µM [1]: 99%
- EC50 [2]: 480 nM

Compound: CC(C)C(=O)OC[C@H]1O[C@@](C#N)(c2ccc3c(N)ncnn23)[C@H](O)[C@@H]1O [OBELDESIVIR]
- half-life [7]: 2.46 h
- Tmax [11]: 0.42 h
- Vd [12]: 4.17 L/kg
- MRT inf [13]: 1.33 h
- inhibition at 5 µM [1]: 99%
- EC50 [2]: 230 nM
- AUC(0-t) [8]: 13800 ng·h/mL
- Stabilty [5]: Stable
- Cmax [14]: 6680 ng/mL
- Activity [17]: Non-Toxic
- F [15]: 86.6%
- AUC(0-t) [9]: 7980 ng·h/mL
- MTD at 168 h [18]: 1000 mg/kg
- half-life [10]: 4.77 h
- Activity [19]: Non-Toxic
- remaining at 4 h [6]: 2%
- MRT inf [16]: 2.16 h
